Test results as given in article PMC6740333 (Bioconjugate chemistry, 2018).
Read-outs that look alike come from different tables or passages of the source.

Legend:
[1] = tested on: HepaRG cells; assay: Cell viability assay; type: cell-based, human
Procedure, shortened: (§1)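 HepaRG, MDCK (canine kidney) or LLC-PK1 (pig kidney) cells were grown at 37°C, 5% CO2 in RPMI 1640 with 10% FBS, 1% glutamine and 1% penicillin–streptomycin. Cells were exposed for 24 h at 37°C to serial dilutions of sulfobetaine surfactant in medium (final-volume concentrations). MTT (0.5%) was added for 4 h, formazan was dissolved in DMSO 16 h in the dark, and A590 was read against medium-only controls. Triplicate.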

[2] = Dispersion stability of surfactant-stabilized GNRs at high ionic strength; type: physicochemical; conditions: 1 M NaCl
Procedure, shortened: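 Citrate-stabilized gold nanorods were centrifuged and redispersed twice in 0.1 M NaCl containing millimolar zwitterionic sulfobetaine surfactant. Ionic strength was then raised with brine to 0.5 or 1.0 M. Dispersion stability was followed as retention of optical density, measured by absorbance spectrophotometry, after one day and one week.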

[3] = tested on: MDCK cells; assay: Cell viability assay; type: cell-based, canine; conditions: read-out: Cell viability IC50, MTT, mean of triplicate
Procedure, shortened: as §1

[4] = tested on: LLC-PK1 cells; assay: Cell viability assay; type: cell-based, pig; conditions: read-out: Cell viability IC50; LLC-PK1, MTT, mean of triplicate
Procedure, shortened: as §1

[5] = tested on: SKOV-3 cells; assay: Cell viability assay; type: cell-based; conditions: Homo sapiens, SK-OV-3, 24 h, read-out: Cell viability IC50
Procedure, shortened: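 SKOV-3 cells in folate-free RPMI 1640 (10% FBS, 1% penicillin–streptomycin) were seeded at 5,000 cells/100 μL and preincubated 24 h at 37°C, 5% CO2. Serial dilutions in medium (final-volume concentrations) were added for 24 h at 37°C. MTT (0.5%) was then added for 4 h, followed by DMSO solubilization 16 h at 25°C in the dark. A590 was normalized to medium-only cells. Triplicate.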

[6] = read-out: Cell viability IC50, MTT, mean of triplicate

SMILES	IC50 [1, 6] [µM]	retention of optical density of stabilized GNRs ([2]; after one day)	retention of optical density of stabilized GNRs ([2]; after one week) [%]	IC50 [3] [µM]	IC50 [4] [µM]	IC50 ([1]; Homo sapiens, read-out: Cell viability IC50) [µM]	IC50 [5] [µM]
CCCCCCCCCCCCCC(=O)NCCC[N+](C)(C)CCCS(=O)(=O)[O-] [ASB-14]	105	over 90%	80	120			
CCCCCCCC/C=C\CCCCCCCC[N+](C)(C)CCCS(=O)(=O)[O-] [OSB, oleylsulfobetaine]	32	over 90%	80	42	62		
CCCCCCCCCCCCCCCC[N+](C)(C)C [CTAB, cetyltrimethylammonium bromide]						8	8
CCCCCCCCCCCCCCCC(=O)NCCC[N+](C)(C)CCCS(=O)(=O)[O-] [ASB-16]	58	over 90%	80	81			
CCCCCCCCCCCCCCCCCC[N+](C)(C)CCCS(=O)(=O)[O-] [C18-SB, 3-(N,N-dimethyloctadecylammonio)sulfopropyl betaine]	52	over 90%	80	56			
